Assay outcomes deposited in PubChem by Johns Hopkins Ion Channel Center.
TRPC6 inhibitor: blocks the mouse TRPC6 cation channel; HEK293-TRPC6, membrane potential dye, ACh-evoked depolarization; active compounds read low; B-score at 10 µM; 310,000 compounds, 1.1% hits;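 active = B-score under library mean minus 3 SD, initial fluorescence not abnormally high, positive integrated signal ratio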;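 also: B-score derived from integrated fluorescence ratio over the kinetic read; more negative B-score means stronger inhibition of depolarization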
TRPC4 agonist: TRPC4 (mouse) channel activation. B-score at 10 µM. Q9QUQ5. HEK293 TRPC4beta/mu-opioid, Fluo4 calcium fluorescence; active compounds read high. 310,000 compounds, 0.49% hits;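 active = B-score above 5 SD of library B-scores, and initial fluorescence ratio not above library mean plus 5 SD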;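 also: positive B-score marks a calcium rise read as TRPC4 activation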
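System – HEK293 cells stably co-expressing mouse TRPC4beta and mu-opioid receptor · Signal – Fluo4 calcium-sensitive dye fluorescence, kinetic, 1 Hz baseline · Benchmarks – buffer (low) and maximal DAMGO (high) · Read-out – B score of integrated fluorescence ratio per well · Incubation – dye loading 45 min room temperature, 110 s kinetic read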
TRPC4 inh: inhibitors of mouse TRPC4 channel | Q9QUQ5 | HEK293 TRPC4beta/mu-opioid, DAMGO-evoked Fluo4 calcium flux; active compounds read low | B-score at 10 µM | 300,000 compounds, 0.39% hits;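 active = B-score over 3 SD under the library average, no early fluorescence shift, positive overall ratio signal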
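test system = HEK293 cells with stable TRPC4beta plus mu-opioid receptor expression | detection = Fluo4 Ca2+ flux fluorescence | read-out = integrated fluorescence ratio relative to baseline, converted to per-well B score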
TRPC6 activator: activators of mouse TRPC6 channel. Q61143. HEK293-TRPC6 membrane potential dye fluorescence; active compounds read high. B-score at 10 µM. 310,000 compounds, 0.13% hits;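 active = B-score of the integrated fluorescence ratio above library mean plus 3 SD, and starting fluorescence ratio within library mean plus 5 SD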;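 also: higher score means more depolarization so channel activation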
Kir21 inh: blocks the mouse Kir2.1 inward-rectifier potassium channel; HEK293-Kir2.1, FluxOR thallium flux fluorescence; active compounds read low; B-score at 10 µM; P35561; 310,000 compounds, 0.85% hits;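 active = fluorescence ratio B-score at or below minus 3 SD of library scores, with starting-brightness B-score within 2 SD, cut at about -4.2 in these data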;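 also: channel flux triggered by added potassium and thallium sulfate stimulus; B-score of peak minus minimum fluorescence over baseline after thallium stimulus; more negative B-score means stronger Kir2.1 block with less thallium influx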
TRPC4 PAM: allosteric potentiators of mouse TRPC4 channel. B-score at 10 µM. AID 2227. 310,000 compounds, 0.42% hits. HEK293 TRPC4beta/mu-opioid, DAMGO EC20, Fluo-4 Ca2+ flux; active compounds read high. Q9QUQ5;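 active = B-score of calcium response area above 5 SD of library B-scores, with initial fluorescence ratio within 5 SD of library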
Each line names hits and unclear results; the compound was inactive in the other large screens. Compounds with a hit are over-represented: about 3% of the library has one in this group of screens.

COc1ccc(CNC(C)CCc2ccccc2)cc1 (stereo unspecified)	Kir21 inh -6.3
O=C(c1cccc(F)c1)N1CCN(C2CCCCC2)CC1	none
CC(/C=C1\SC(=S)N(C(C(=O)O)C(C)C)C1=O)=C\c1ccccc1 (stereo unspecified)	TRPC4 inh -6
CSc1nc(NCc2ccco2)c2c3c(sc2n1)CN(C)CC3	TRPC4 agonist 64 (no result: TRPC4 inh)
Clc1ccc(OCCCNCc2ccccc2)c2ccccc12	TRPC4 agonist 56, Kir21 inh -13
CCN(CCC(=O)Nc1cc(OC)cc(OC)c1)Cc1ccccc1	TRPC4 agonist 60
COc1ccc(N2CCN(C(CNC(=O)C(C)C)c3ccc4c(c3)OCO4)CC2)cc1 (stereo unspecified)	TRPC4 agonist 51
COCc1ccc(CN2CCc3c([nH]c4ccccc34)C2CC(C)C)o1 (stereo unspecified)	none
CS(=O)(=O)N(CC(=O)N1CCc2ccccc2C1)c1cccc(F)c1	Kir21 inh -4.2
CCC(=O)NCCc1nc2cc(NC(=O)c3ccc(F)cc3)ccc2n1C	none
CN(CCc1ccccn1)C(=O)CC1C(=O)NCCN1Cc1cccc(F)c1 (stereo unspecified)	TRPC4 agonist 186
COc1ccc(-c2noc(CCC(=O)NCCCN3CCC(Cc4ccccc4)CC3)n2)cc1	Kir21 inh -4.6
COc1ccc(CN2CCNC(=O)C2CC(=O)N2CCCN(C(C)=O)CC2)cc1OC (stereo unspecified)	none
Cc1cccc(C)c1N1CCc2cn[nH]c21	TRPC4 inh -6
COc1ccc2c(c1)C=C(CN1CCC(CO)(CCc3ccccc3)CC1)CO2	TRPC4 inh -6
COc1ccc(C(C)=O)cc1COc1cccc2c1OC(C)(C)C2	Kir21 inh -5
CC(Sc1nnnn1C)C(=O)NC1CCCc2ccccc21 (stereo unspecified)	none
Cc1onc(-c2ccccc2)c1CNS(=O)(=O)c1ccccc1[N+](=O)[O-]	Kir21 inh -6.9
CCc1ccc(-c2cc(C)no2)cc1S(=O)(=O)NCc1ccc(OC)c(OC)c1	none
C[C@@H](CN1C2=NC[C@H](Cc3ccccc3)N2C[C@H]1Cc1ccc(O)cc1)NC(=O)CCC1CCCCC1	Kir21 inh -4.49
CC(Cc1ccccc1)NC(=S)CN1CCCC1=S (stereo unspecified)	Kir21 inh -4.6
O=C(NCCCN1CCOCC1)c1ccc(NC(=O)C2COc3ccccc3O2)cc1 (stereo unspecified)	TRPC4 agonist 78, TRPC4 inh -6
Cc1cccc(N(Cc2ccccc2)C(=O)CSC(C)C(=O)Nc2cc(C)on2)c1 (stereo unspecified)	TRPC4 inh -6
COc1cccc(CNC(=O)C2CCN(Cc3cnn(-c4ccccc4)c3-n3cccc3)CC2)c1	TRPC4 agonist 44
CC(c1ccccc1C(O)(c1ccccc1)c1ccccc1)N(C)C (stereo unspecified)	TRPC4 agonist 103, Kir21 inh -6.2
CCCc1cc(=O)[nH]c(SCC(=O)NN(c2ccccc2)c2ccccc2)n1	none
Cc1cc(C)n(-c2cc(Cl)cc(Cl)c2)c(=O)c1C#N	none
NC(=O)C[n+]1cccc2ccccc21	none
O[C@@H](c1cc(C(F)(F)F)nc2c(C(F)(F)F)cccc12)[C@H]1CCCCN1	none
O=C(NCc1ccccn1)C1CCCN(Cc2cnn(-c3ccccc3)c2-n2cccc2)C1 (stereo unspecified)	TRPC4 agonist 53 (no result: TRPC4 inh)
O=C(CC1C(=O)NCCN1C1CCCC1)NCc1cccc(OC(F)(F)F)c1 (stereo unspecified)	none
Cc1ccc(CN2CCN(Cc3cccc4nccnc34)CC2CCO)cc1 (stereo unspecified)	none
C[C@H](NC(=O)OC(C)(C)C)c1nnc(SCC(=O)Nc2cccc(Cl)c2)o1	Kir21 inh -4.31
CCc1ccc(OCC(=O)Nc2ccc3c(c2)OCCO3)cc1	Kir21 inh -4.7
CCOc1ccc([N+](=O)[O-])cc1CNC1CCCCCCC1	TRPC6 inhibitor -5.9
CCn1c(NC2CCCCC2)nc2ccccc21	TRPC4 inh -6
Cc1ccc(S(=O)(=O)NCCSc2nnnn2-c2ccccc2)cc1	Kir21 inh -7.1
c1ccc(CCN=C2CCCc3c2[nH]c2ccccc32)cc1	TRPC4 agonist 155, Kir21 inh -12
COc1ccc(-n2c(SCC(=O)NCC3CCCO3)nc3c(c2=O)SCC3)cc1 (stereo unspecified)	none
C=CCc1ccccc1OCC(O)CN1CCOCC1 (stereo unspecified)	none
COC(=O)[C@@H](Cc1c[nH]c2ccccc12)NC(=O)CCC(=O)c1ccc(F)cc1	none
CC(C)(C)n1nnnc1C(c1cccs1)N(Cc1ccccc1)Cc1ccco1 (stereo unspecified)	none
COc1ccc(S(=O)(=O)N2CCCCCC2)cc1C(=O)N(C)Cc1ccc(Cl)cc1Cl	TRPC4 PAM 26
O=C(C1=C[C@H](c2ccc(C(F)(F)F)cc2)C[C@H](OCCCCO)O1)N1CCN(Cc2ccccc2)CC1	TRPC4 agonist 186
Cc1ccc2cc(C#N)c(N3CCCN(C(=O)C4CCCO4)CC3)nc2c1C (stereo unspecified)	Kir21 inh -5.7
O=C(C1CCC1)N1CCC(O)(c2cccc(F)c2)CC1	none
Cc1ccc(OCC(=O)c2ccc3c(c2)CCCC3)cc1C	none
N=c1n(CCN2CCCCC2)c2ccccc2n1CC(O)c1ccc(Cl)c(Cl)c1 (stereo unspecified)	Kir21 inh -8.6
CC(=O)Nc1ccc(CN2CCCC(C(=O)c3ccc(C(F)(F)F)cc3)C2)cc1 (stereo unspecified)	TRPC4 agonist 234
CCC(C)NC(=O)CN(c1cc(Cl)cc(Cl)c1)S(C)(=O)=O (stereo unspecified)	none
COC(=O)NCC(c1ccc2c(c1)OCO2)N1CCN(c2ccc(OC)cc2)CC1 (stereo unspecified)	TRPC4 agonist 67
CC1CCCC(C)N1C(=O)COC(=O)Cc1ccc(Cl)cc1 (stereo unspecified)	none
OC1(c2ccc(F)cc2)CN(c2ccccc2)C2=[N+]1CCS2 (stereo unspecified)	TRPC4 inh -6
CCCCNC(=O)NS(=O)(=O)c1ccc(NC(=O)CCC(=O)c2cccs2)cc1	none
COc1ccc2nc(C)cc(N3CC(C)OC(C)C3)c2c1 (stereo unspecified)	none
O=C(NCCNc1ccnc2cc(Cl)ccc12)c1ccccc1F	none
